Most compounds without a hit are left out; they make up all but 2.9% or so of the library.
OX1R antag-1 – antagonists of human orexin 1 receptor (OX1R); AID 485270, 2010; 330,000 tested, 1.8% active; Orexin/Hypocretin receptor type 1 (Homo sapiens), O43613; inhibition, % at 6.6 µM; OX1R-expressing cells, FRET antagonist read-out; in the data active = inhibition mostly above about 38%, no sharp cut-off; inactive = mostly below about 40%
Target sequence (O43613 whole entry, looked up): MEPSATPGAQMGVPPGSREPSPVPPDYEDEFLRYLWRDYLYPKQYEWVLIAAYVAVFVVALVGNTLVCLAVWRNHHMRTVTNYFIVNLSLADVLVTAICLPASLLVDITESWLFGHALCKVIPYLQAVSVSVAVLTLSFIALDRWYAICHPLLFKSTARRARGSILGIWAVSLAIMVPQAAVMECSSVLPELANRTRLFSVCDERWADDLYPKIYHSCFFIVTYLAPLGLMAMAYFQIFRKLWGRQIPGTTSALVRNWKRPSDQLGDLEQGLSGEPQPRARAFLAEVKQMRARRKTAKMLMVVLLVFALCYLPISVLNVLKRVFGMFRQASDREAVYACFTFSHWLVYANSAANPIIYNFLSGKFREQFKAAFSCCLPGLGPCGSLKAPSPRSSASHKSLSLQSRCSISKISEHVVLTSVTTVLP
M1 ag parental – counter-screen for M1 agonists: effect in parental CHO-K1 cells. Fluo-8 calcium fluorescence; scaled to maximal ATP response, vehicle zero. AID 602248, 2012. activation, % at 3 µM. 360,000 tested, 0.48% active; in the data active = activation above about 15%;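 note: untransfected CHO-K1 host cells lacking M1 receptor as counterscreen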
M1 PAM parental – nonselective calcium activators in parental CHO-K1 cells, primary screen, counter-screen for M1 PAM project, cell-based, Fluo-8 calcium fluorescence, full deck, 1536-well; ATP EC20; 0% at ATP EC20, 100% at ATP max; activation, % at 3 µM; 360,000 tested, 0.02% active;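 active = activation above the run cutoff, the mean activation of all test compounds plus 3 SD, cut at about 40% in these data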;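 note: peak over basal fluorescence ratio in a 140 s read after ATP addition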
OX1R antag-2 – OX1R (HCRTR1) antagonists, primary screen, fluorescence, CHO/OX1R cells, Fluo-8 calcium, orexin A. inhibition, % at 5 µM. Orexin/Hypocretin receptor type 1 (Homo sapiens), O43613. AID 434989, 2010. Fluo-8 calcium fluorescence. 330,000 tested, 0.43% active;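 active = inhibition above its plate's threshold, mean inhibition of all tested compounds on the plate plus 3 SD, cut at about 37% in these data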
CHO-K1 Ca antag – nonselective inhibitor or artifact in parental CHO-K1 cells; ATP-induced calcium, Fluo-8 fluorescence; inhibition, % at 3 µM; 360,000 tested, 0.6% active;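 active = inhibition above a per-plate cutoff, the plate's mean sample inhibition plus 3 SD, cut at about 24% in these data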
CHO parental Ca – ATP-evoked calcium signal inhibitors, parental CHO, primary screen, counter-screen for OX1R antagonist project, cell-based, fluorescence, Fluo-8 calcium dye. parental CHO-K1, ATP-induced calcium, Fluo-8 fluorescence. inhibition, % at 5.6 µM. 330,000 tested, 0.63% active;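 active = inhibition above that plate's mean sample inhibition plus 3 SD, cut at about 26% in these data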
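material = parental CHO cells | also added = ATP as calcium-mobilizing challenge | dosing = single point at 5.6 µM | detection = intracellular calcium via Fluo-8 no-wash fluorescent dye | read-out = % inhibition | benchmarks = low control ATP plus DMSO, high control DMSO only | repeats = one well per compound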
Large screens that a line does not name were inactive; ! = repeats disagree.

O=C(NC1C/C(=N/O)c2cc3c(cc21)OCO3)C(F)(F)F (centres undefined)	none
O=C(CSc1nnc2ccc(-c3ccc(F)cc3)nn12)NCC1CCCO1 (centres undefined)	none
O=C(CSc1ccc2nnc(CCNC(=O)c3ccccc3)n2n1)NCCc1ccccc1	none
Cc1ccc(C)c(C(=O)OCC(=O)Nc2cccc(S(=O)(=O)N3CCCCC3)c2)c1	OX1R antag-2 53.7
Cc1ccc(C(C)C)c(OCC(O)CN2CCc3ccccc3C2)c1 (centres undefined)	CHO parental Ca 30
CC(C)Cn1c(N)c(C(=O)COC(=O)CC23CC4CC(CC(C4)C2)C3)c(=O)n(C)c1=O	OX1R antag-2 71, CHO parental Ca 61
Fc1ccc2nc(Nc3nc4c(F)cc(F)cc4s3)sc2c1	none
Cc1ccc(N/C(=C\C(=O)c2ccccc2)C(=O)O)cc1	none
Cc1cc(C(=O)CSc2nc3ccc(Cl)cc3[nH]2)c(C)n1Cc1ccco1	OX1R antag-1 45
O=c1[nH]c(/C=C\c2cccc(F)c2)nc(O)c1[N+](=O)[O-]	M1 PAM parental 41
C=CCN(CC=C)S(=O)(=O)c1ccc(NC(=S)NC(=O)C2CC2)cc1	none
Cc1cc(O)c(C(C)C)cc1NC(=O)Nc1ccc([N+](=O)[O-])cc1	none (no result: OX1R antag-1, OX1R antag-2, CHO parental Ca)
Cc1ccc(S(=O)(=O)N2CCN(c3nccnc3C#N)CC2)cc1	none
CN=C(Nc1cc(C)nn1CCC#N)c1ccc(F)cc1	none
c1ccc2nc3c(nc2c1)c1ccccc1n3CCN1CCOCC1	OX1R antag-1 49
CC(C)C(=O)Nc1ccc(Br)cc1Cl	CHO-K1 Ca antag 56
COc1ccc(-c2nc(-c3ccc(NC(=O)c4ccncc4)cc3)no2)cc1OC	OX1R antag-1 60
COCCNC(=O)c1ccc2c3n(nc2c1)-c1ccc(C)cc1CO3	OX1R antag-1 64
Cc1ccc2c(c1)sc(-c1ccc(N(C)C)cc1)[n+]2C	OX1R antag-1 39.6, CHO parental Ca 41.9
Cc1cc2c(cc1C)C(=O)C(Br)=C(N)C2=O	none (no result: OX1R antag-1, OX1R antag-2, CHO parental Ca)
Cc1cc(-c2ccc(C)c(S(=O)(=O)NCc3ccc(Br)cc3)c2)on1	none
CCOc1ccccc1/C=C(\C#N)C1=CCCC1	none
COc1ccc(C(=O)/C(=C\c2ccco2)N2C=CC=CC2=C(C#N)C#N)cc1	OX1R antag-1 66
O=C(CN1CCN(S(=O)(=O)c2ccc(Br)cc2)CC1)Nc1ccc2c(c1)OCO2	M1 ag parental 22
O=S(=O)(c1ccc(Cl)cc1)N1CCN(c2ncnc3sccc23)CC1	CHO parental Ca 46
N/C(=N\OC(=O)Oc1ccccc1)c1ccc([N+](=O)[O-])cc1	OX1R antag-1 67
CC(=O)N1CCN(Cc2nc3cc(NC(=O)COc4cccc(C)c4)ccc3n2C)CC1	none
O=C(NCc1cccs1)C(=O)c1cn(CC(=O)N2CCCC2)c2ccccc12	none
CCCCN(C=O)c1c(CC)nc2ccc(C(=O)N3CCN(c4ccccc4)CC3)cn12	none (no result: OX1R antag-1, OX1R antag-2, CHO parental Ca)
COc1ccc(CCN2Cc3c(cccc3[N+](=O)[O-])C2=O)cc1OC	OX1R antag-1 37.6
CCn1c(SCC(=O)NC2CCCc3ccccc32)nnc1-c1cccs1 (centres undefined)	OX1R antag-1 70.4
Cc1ccc(NS(=O)(=O)c2ccc(NC(=O)c3ccc(Br)o3)cc2)c(C)c1	CHO parental Ca 36
N#C/C(=C\c1ccc(N2CCCCC2)o1)C(N)=O	OX1R antag-1 42
NC(=O)c1ccc(-n2nnnc2SCC(=O)Nc2ccccc2F)cc1	none
COc1ccc(C(=O)CSc2nnc(-c3cc4ccccc4cc3O)n2Cc2ccco2)cc1	OX1R antag-1 53
COC(=O)N/N=C/c1cn(CCOc2ccc(OC)cc2)c2ccccc12	M1 ag parental 15.1
COc1ccc(S(=O)(=O)N2CCOCC2)cc1NC(=O)c1ccc(=O)[nH]c1	CHO-K1 Ca antag 54.3 (no result: OX1R antag-1, OX1R antag-2, CHO parental Ca)
